Laboratory results from ChEMBL document CHEMBL4513216, “Probing the Open Global Health Chemical Diversity Library for Multistage-Active Starting Points for Next-Generation Antimalarials” (ACS Infect Dis, 2020).

Assay: Toxicity liver stage against HepG2, at 10uM
Format: cell-based
Parameters: test concentration 10 uM, cell line HepG2-A16-CD81EGFP
Settings: human, HepG2-A16-CD81EGFP cells; read-out: INHIBITION
Outline: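 Uninfected HepG2-A16-CD81EGFP cells, 3 × 10^3 per well, 1536-well, plated on prespotted compound at 10 μM final, parasite-free screening media added to match infected plates; puromycin 10 μM positive, DMSO 0.5% negative; run in parallel with 48 h PbLuc assay at 37 °C, 5% CO2; viability by CellTiter-Glo luminescence, normalized to controls.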

## c1cnc(-c2nc(CN3CCC(c4ccn[nH]4)CC3)cs2)nc1
  cytotoxicity at 10 µM: -2.97%

## CCc1ccc(C(C)NC(=O)c2ccc(CS(C)(=O)=O)o2)cc1 (centres undefined)
  cytotoxicity at 10 µM: -3.07%

## c1ccc2c(c1)nc1n2[C@@H](CNCc2nccs2)COC1
  cytotoxicity at 10 µM: -1.4%

## CN(Cc1cccs1)S(=O)(=O)c1ccc(C(F)(F)F)nc1
  cytotoxicity at 10 µM: -5.68%

## O=C(C1CCN(c2cccnn2)C1)N1CCOCC1 (centres undefined)
  cytotoxicity at 10 µM: -25.4%

## Cn1cccc1C(CNC(=O)c1ccc(F)cc1F)N1CCCCCC1 (centres undefined)
  cytotoxicity at 10 µM: 2.19%

## CCN(CCN1CCCCCC1)C(=O)c1cnc(-c2cccnc2)nc1
  cytotoxicity at 10 µM: 11.4%

## CC(=O)NCCc1ccc(S(=O)(=O)N(C)C(C)CC(C)C)s1 (centres undefined)
  cytotoxicity at 10 µM: -1.88%

## CC(C)Cc1nc(CN2CC(=O)N(C)c3ccccc3C2=O)no1
  cytotoxicity at 10 µM: -6.7%

## Cc1noc(C)c1CS(=O)(=O)CC(=O)N1c2ccccc2CC1C (centres undefined)
  cytotoxicity at 10 µM: 3.53%

## CN(CC(=O)N1CCCC1)C(=O)c1ccccc1Nc1ccccc1
  cytotoxicity at 10 µM: 11.3%

## Cc1ccc(CC(=O)Nc2cc(C(C)C)n[nH]2)cn1
  cytotoxicity at 10 µM: -1.71%

## COc1ccc(NC(=O)CNc2ccc(Br)cc2F)cc1
  cytotoxicity at 10 µM: 0.795%

## Cc1noc(C)c1CN1C[C@H]2CNC[C@H]2C1
  cytotoxicity at 10 µM: 6.62%

## CN1C(=O)CC(C(=O)O)C12CCN(Cc1ccc(Cl)c(F)c1)CC2 (centres undefined)
  cytotoxicity at 10 µM: 2.91%

## CC(C)CCN1CCc2c(C(=O)N(C)Cc3ccccn3)nn(C)c2C1
  cytotoxicity at 10 µM: -0.449%

## Cc1cccc(NC(=O)N2CCCn3cnc(CN(C)C(C)C)c3C2)c1
  cytotoxicity at 10 µM: 8.18%

## CN1CCN(C(=O)[C@H]2CC[C@@H]3[C@@H](CCN3Cc3ccsc3)O2)CC1
  cytotoxicity at 10 µM: 1.07%

## NC(=O)CN(Cc1ccc(Br)cc1)C(=O)c1cnccn1
  cytotoxicity at 10 µM: 8.48%

## CNc1ccc(Cl)cc1C(=O)N1CCC(Cn2cc(CN)nn2)CC1
  cytotoxicity at 10 µM: -2.37%

## CC(C)c1noc(C(C)S(=O)(=O)Cc2nc(C3CC3)no2)n1 (centres undefined)
  cytotoxicity at 10 µM: -0.828%

## CNc1cc(CNC(=O)c2ccccn2)nc(-c2ccncc2)n1
  cytotoxicity at 10 µM: -2.63%

## COCCC(=O)N1CC[C@@H](N2CCN(C)CC2)[C@@H]1Cc1ccccc1
  cytotoxicity at 10 µM: 7.7%

## CN(C)CCn1ccnc1C1CCN(C(=O)CCc2cccnc2)CC1
  cytotoxicity at 10 µM: -2.21%

## CCc1nnc2n1CCN(C(C(N)=O)c1ccc(F)cc1)C2 (centres undefined)
  cytotoxicity at 10 µM: -8.13%

## COCc1ccc(C(=O)N2CCC(Oc3ccccc3OC)CC2)s1
  cytotoxicity at 10 µM: 5.79%

## COCCC(=O)N[C@H]1CN(c2nc(C)c3c(n2)CCCC3)C[C@@H]1C1CC1
  cytotoxicity at 10 µM: -12.8%

## O=C(NCC1CC1)[C@H]1C[C@H]2OCC[C@H]2N(Cc2ccsc2)C1
  cytotoxicity at 10 µM: 2.47%

## CCOCCN1CCN(CC(O)c2cc(Cl)ccc2Cl)CC1 (centres undefined)
  cytotoxicity at 10 µM: 0.858%

## CC(C)n1ncc2c1NC(=O)CSC2C(F)(F)F (centres undefined)
  cytotoxicity at 10 µM: -11.1%

## CC(=O)N1CCCC1c1nccnc1Nc1ncccn1 (centres undefined)
  cytotoxicity at 10 µM: -1.2%

## CCc1ncc(C(=O)N(CCOC)Cc2ccccc2F)cn1
  cytotoxicity at 10 µM: 0.728%

## O=S(=O)(N1CCOCC1)N1CCOC(CCCc2ccccc2)C1 (centres undefined)
  cytotoxicity at 10 µM: -8.79%

## CC(SCc1ccc(Br)c2cccnc12)C(N)=O (centres undefined)
  cytotoxicity at 10 µM: 1.67%

## Cc1ccc2c(n1)N(CC(C)C)CCN(C(=O)Cc1ccccn1)C2
  cytotoxicity at 10 µM: 12.7%

## Cc1cccc(N2CCC3(CCCN3Cc3cnn(C)c3C)CC2)n1
  cytotoxicity at 10 µM: -2.35%

## CCc1cc(N(C)Cc2[nH]nc3c2CCC3)nc(N2CCOCC2)n1
  cytotoxicity at 10 µM: 5.51%

## COc1ccc(CN2Cc3nnn(C)c3C(COCCN(C)C)C2)cc1 (centres undefined)
  cytotoxicity at 10 µM: 5.26%

## O=C(CCNC(=O)c1ccoc1)NCc1ccccc1F
  cytotoxicity at 10 µM: 1.76%

## Cc1nn(C)cc1C(=O)NCc1csc(C2CC2)n1
  cytotoxicity at 10 µM: -4.1%

## CS(=O)(=O)N1CCCC12CCCN(C(=O)c1ccno1)C2 (centres undefined)
  cytotoxicity at 10 µM: -172%

## O=C(c1cccnc1)N1CCn2cc(CN3CCCC3)nc2C1
  cytotoxicity at 10 µM: -74.8%

## Cn1ccc2ccnc(CC3CN(C(=O)C4CCC(F)(F)CC4)C3)c21
  cytotoxicity at 10 µM: -2.78%

## COC(=O)c1sc2cccc(F)c2c1CNC(=O)C1CCCO1 (centres undefined)
  cytotoxicity at 10 µM: -13.5%

## Cc1ccc(CN2CCC3(CCC(C(=O)N(C)C)O3)CC2)o1 (centres undefined)
  cytotoxicity at 10 µM: -2.63%

## Cn1cc(CC2CC(=O)N(Cc3ccc(OC(F)F)cc3)C2=O)cn1 (centres undefined)
  cytotoxicity at 10 µM: 6.6%

## c1cnc(N2CCOC3(CCN(CC4CCOC4)CC3)C2)nc1 (centres undefined)
  cytotoxicity at 10 µM: -0.777%

## Cc1cc(C2CCCN(CCNS(=O)(=O)c3ccccc3)C2)n[nH]1 (centres undefined)
  cytotoxicity at 10 µM: -28.5%

## COC[C@]1(O)CCN(Cc2ccc(N(C)C)nc2)CC1(C)C
  cytotoxicity at 10 µM: 7.63%

## Cc1cccc(NCc2nn(C)c(=O)[nH]2)c1
  cytotoxicity at 10 µM: 2.6%

## COc1cccc(C(C(=O)O)N2CCCN(C3CCCC3)CC2)c1OC (centres undefined)
  cytotoxicity at 10 µM: -11.3%

## CCCC(C)(C)NC(=O)c1cnc(C)s1
  cytotoxicity at 10 µM: 4.51%

## CN(Cc1ccco1)[C@@H]1CN(Cc2ccsc2)C[C@@H]2CCCO[C@@H]21
  cytotoxicity at 10 µM: 9.59%

## CCN1CCN(C2CCN(Cc3nnc(C4CC4)o3)CC2)C1=O
  cytotoxicity at 10 µM: 1.75%

## Cn1cc(C(=O)NCc2cncc3c2CCNC3)cn1
  cytotoxicity at 10 µM: -91.6%

## CN(Cc1csc(-c2cccs2)n1)C(=O)CN1CCOC1=O
  cytotoxicity at 10 µM: -0.811%

## CC(C)(C)c1nnnn1CC(=O)N(CCC#N)c1ccccc1
  cytotoxicity at 10 µM: -14.2%

## CC(=O)NCC1CCN(C(=O)NCc2ccc3c(c2)OCCO3)CC1
  cytotoxicity at 10 µM: -7.11%

## CC(Cc1ccccn1)N(C)Cc1ccc2c(c1)CCO2 (centres undefined)
  cytotoxicity at 10 µM: -0.0105%

## CNC(=O)[C@H]1C[C@@H]2CN(C(=O)c3ccncc3)C[C@@H]2N1S(C)(=O)=O
  cytotoxicity at 10 µM: -5.98%

## Cc1cc(C)n(CC2CCCN2CCCc2nc3ccccc3o2)n1 (centres undefined)
  cytotoxicity at 10 µM: -10.9%

## c1ncc2c(n1)CN(Cc1nc(-c3ccc4c(c3)OCO4)no1)CC2
  cytotoxicity at 10 µM: -10.4%

## CCc1nc(CN2CCOC(CNc3cccnn3)C2)cs1 (centres undefined)
  cytotoxicity at 10 µM: -11%

## CC(C)CCN1CCN(Cc2nc(C(C)C)no2)CC1
  cytotoxicity at 10 µM: -6.71%

## CN(C)C(=O)N1CCN(Cc2ccc3occc3c2)[C@H]2CS(=O)(=O)C[C@H]21
  cytotoxicity at 10 µM: -4.37%

## CSc1ccc(NS(=O)(=O)c2cnn(C)c2)cn1
  cytotoxicity at 10 µM: -4.69%

## CN1C(=O)[C@@H]2CC[C@H]1CN(C(=O)c1sccc1S(N)(=O)=O)C2
  cytotoxicity at 10 µM: 5.6%

## CCN1CC(C(=O)N2CC(Oc3ccccc3F)C2)CC1=O (centres undefined)
  cytotoxicity at 10 µM: -2.49%

## Cc1cn(-c2ccccc2)nc1NS(=O)(=O)c1ccc(C(=O)O)cc1F
  cytotoxicity at 10 µM: -2.59%

## CN1C(=O)CCN(C(=O)C2CC=CC2)c2ccccc21
  cytotoxicity at 10 µM: 8.96%

## CN(C)C(=O)N[C@@H]1CN(S(C)(=O)=O)[C@@H]2CCCO[C@@H]21
  cytotoxicity at 10 µM: 2.62%

## COCCC1COC2(CCN(C(=O)C3CCCCC3)CC2)C1 (centres undefined)
  cytotoxicity at 10 µM: 7.4%

## COCCN1CC[C@@H]2OC[C@H](C(=O)NCc3cccs3)C[C@@H]2C1
  cytotoxicity at 10 µM: 2.7%

## CC(=O)N(Cc1ncc(C)o1)C1CCN(Cc2cccc(C#N)c2)C1 (centres undefined)
  cytotoxicity at 10 µM: 1.63%

## CCC(=O)NCC(=O)NCC1(O)CCC(C(C)(C)C)CC1 (centres undefined)
  cytotoxicity at 10 µM: 6.93%

## CS(=O)(=O)CCC(=O)N1CCC(c2cccc(F)c2)C1 (centres undefined)
  cytotoxicity at 10 µM: 3.71%

## Cc1nc(N2C[C@H]3CC[C@@H](C2)N3)nc2cc(S(C)(=O)=O)ccc12
  cytotoxicity at 10 µM: -7.71%

## Cc1nc(C)n(CC2CCCN(CC3CCCCC3)C2)n1 (centres undefined)
  cytotoxicity at 10 µM: 2.04%

## O=C([C@@H]1CCO[C@@H]2CCN(CC3CC3)C[C@H]21)N1CCCCO1
  cytotoxicity at 10 µM: 6.59%

## CCN(CC)C(=O)C1CCC2(CCNCC2)O1 (centres undefined)
  cytotoxicity at 10 µM: -162%

## Cc1nnc(NC(=O)NCc2ccc(F)cc2)s1
  cytotoxicity at 10 µM: -26%

## NC(=O)CCn1ccc(NC(=O)c2ccc(Br)o2)n1
  cytotoxicity at 10 µM: -1.39%

## CC(C(N)=O)N1CCN(c2ncc(Br)cn2)CC1 (centres undefined)
  cytotoxicity at 10 µM: 3.23%

## CCOC(=O)CCNC(=O)N1CCCC(CNC(=O)c2cccs2)C1 (centres undefined)
  cytotoxicity at 10 µM: 0.712%

## c1csc(N2CCCN(c3ncnc4sccc34)CC2)n1
  cytotoxicity at 10 µM: 45.3%

## Cc1cncc(C(=O)N2CCC3(CC2)NC(=O)CC3c2ccccc2)c1 (centres undefined)
  cytotoxicity at 10 µM: -78.1%

## O=C([C@H]1CC[C@@H]2[C@@H](CCN2Cc2ccsc2)O1)N1CCOCC1
  cytotoxicity at 10 µM: 1.3%

## CNC(=O)C1CN(C)CCN(CCCOc2ccccc2F)C1 (centres undefined)
  cytotoxicity at 10 µM: -1%

## COCC(=O)N1CCC(Cc2nccnc2-c2c(C)n[nH]c2C)C1 (centres undefined)
  cytotoxicity at 10 µM: -11.7%

## O=C([C@H]1CN(Cc2nccs2)C[C@H]2OCC[C@@H]12)N1CCCCO1
  cytotoxicity at 10 µM: -111%

## CCN1CCN(C2CCN(Cc3ccc(Cl)s3)CC2)C1=O
  cytotoxicity at 10 µM: 13.1%

## O=c1[nH]nc2c(S(=O)(=O)N3CCCCC3)cccn12
  cytotoxicity at 10 µM: 2.41%

## CCOc1ccc2c(c1)C=C(C(=O)NC(C)Cn1cccn1)CO2 (centres undefined)
  cytotoxicity at 10 µM: 6.95%

## Cc1cnc(CNc2ccccc2CN(C)C(=O)c2cccs2)o1
  cytotoxicity at 10 µM: -3.83%

## CSCC(=O)N1CCCN(Cc2cscn2)CC1
  cytotoxicity at 10 µM: -5.28%

## COC(=O)c1sccc1S(=O)(=O)N1CCc2c(ncnc2N(C)C)C1
  cytotoxicity at 10 µM: -1.6%

## CC(C)CN1CCC(c2nc3ccc(NC(C)C)cn3n2)CC1
  cytotoxicity at 10 µM: 1.13%

## COc1ccc(C(N)=O)cc1NCc1ncc(-c2cccs2)o1
  cytotoxicity at 10 µM: 8.2%

## CCCNC(=O)NC(=O)CN1C=Nc2ccccc2S1(=O)=O
  cytotoxicity at 10 µM: -3.12%

## Cc1oc(-c2ccsc2)nc1CC(=O)NCCS(C)(=O)=O
  cytotoxicity at 10 µM: -8.6%

## CCN1CCCC1CNCc1cc2ccccc2[nH]c1=O (centres undefined)
  cytotoxicity at 10 µM: 1.78%

## O=C(COCC1CC1)N1CCSCC1
  cytotoxicity at 10 µM: -21.2%

## CN(C)C(=O)c1n[nH]c2c1CN(CC1CCC1)C2
  cytotoxicity at 10 µM: -2.22%

## COCCn1ccc2ccc(NC(=O)NCc3noc(C)n3)cc21
  cytotoxicity at 10 µM: 7.36%

## COc1ccc(CC(=O)NCCCc2nnc3nc(C)cc(C)n23)cc1
  cytotoxicity at 10 µM: 4.45%

## CNc1nc(CNC(=O)Nc2cccc(C(C)OC)c2)cs1 (centres undefined)
  cytotoxicity at 10 µM: -13.3%

## CCO[C@@H]1CC[C@H]2[C@H]1OCCN2C(=O)c1nn(C)c2ccccc12
  cytotoxicity at 10 µM: -2.69%

## CCS(=O)(=O)N1CCC(c2nccn2Cc2ccncc2)CC1
  cytotoxicity at 10 µM: -4%

## Cc1ccc(-c2cc(CN(CC(N)=O)CC(C)C)on2)cc1
  cytotoxicity at 10 µM: 10.1%
